System: MS2 coat protein
Assay: apparent Kd, MS2 coat protein; higher = weaker binding; RNA-MaP array; FMN 200 µM where present
Outline: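 The apparent Kd is reported as the median of filtered per-cluster binding-curve fits. To get these curves, designs transcribed by stalled E. coli RNA polymerase on Illumina sequencing-chip clusters were titrated with SNAP-549-labelled MS2 coat protein from 0.7 or 1.5 nM, doubling to 3 µM. Titrations were run without and then with constant ligand in 100 mM Tris-HCl pH 7.5, 80 mM KCl, 4 mM MgCl2, BSA, DTT, yeast tRNA and Tween-20, and green signal was normalised to red-channel RNA signal and control-cluster median Fmax.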

[1] = designed as: OFF switch for flavin mononucleotide, no ligand
[2] = ligand present: flavin mononucleotide, designed as: OFF switch for flavin mononucleotide
[3] = designed as: ON switch for flavin mononucleotide, no ligand
[4] = ligand present: flavin mononucleotide, designed as: ON switch for flavin mononucleotide

Sequence: AUUAUGCAGCAGGAUAUCGAUCCGCAGUAUGAUCGAGAAGGGCUGACAUGAGGAUCACCCAUGUGCGUCCUAGG
- apparent Kd [1]: 0.0436 µM
- apparent Kd [2]: 0.155 µM

Sequence: GCGUAACAUGAGGAUCACCCAUGUACUCGAGAAUUCGAGUGUAGAAGGGUGACCGGUCGUUUGGCACAGGAUAUACACGCUGUG
- apparent Kd [3]: 0.0315 µM
- apparent Kd [4]: 0.012 µM

Sequence: CACUCGUGUCUAGGAUAUGAGUGACAAGCGCGAGAUUUUCUCACCGCUAGCUCAGAAGGAGACAUGAGGAUCACCCAUGUAAGG
- apparent Kd [1]: 0.165 µM
- apparent Kd [2]: 0.0203 µM

Sequence: AGCGUGUAAGGAUAUACGUCGGAUAGCGAAUGCUGUCCGUAGUAGAAGGUACAUGAGGAUCACCCAUGUGUCCA
- apparent Kd [1]: 0.0251 µM
- apparent Kd [2]: 0.0941 µM

Sequence: UUAAAUUAGUAGAAGGACGGAGAGUAUAAAGUCGUAGGAUAUACAUAAGACAUGAGGAUCACCCAUGUAAGUUUGUGAGGUAUG
- apparent Kd [1]: 0.0148 µM
- apparent Kd [2]: 0.0153 µM

Sequence: UUUAUGUGAGGAUAUAGUACUCCUUCUAUUAUUAUUGAGUACUAGAAGGCACAUGAGGAUCACCCAUGUAGUAC
- apparent Kd [1]: 0.03 µM
- apparent Kd [2]: 0.0483 µM

Sequence: GCUGUAAGAGGAUAUACAUGGUAUUGACUGGCACCGGUUAGACAUGAGGAUCACCCAUGUAGAAGGCUUGUAUG
- apparent Kd [1]: 0.0863 µM
- apparent Kd [2]: 0.248 µM

Sequence: CCCAGAGCGUAAGGAUAUACAUGAGGAUCACCCAUGUCUACAAUAAUAGUACUAUAUGAAGUCGUGUAGAAGGUACGCGCAGGU
- apparent Kd [1]: 0.0412 µM
- apparent Kd [2]: 0.119 µM

Sequence: GGCGGAGACGUUAACAUGAGGAUCACCCAUGUCGAAGGAGAUGAGGAUAUCGCAUACGAUGUAUGUGAGAAGGCAUGGUCUGCC
- apparent Kd [3]: 0.03 µM
- apparent Kd [4]: 0.0106 µM

Sequence: AGUCGGAGCAGAGGAUAUACAUGAGGAUCACCCAUGUAAUAAAGUGAAGCCUGGAAACAGGCAAUGUAGAAGGCUGCUCCGACA
- apparent Kd [1]: 0.0281 µM
- apparent Kd [2]: 0.232 µM

Sequence: UUUAUAUGAGGAUAUCCGAGGAGCCACAUGAGGAUCACCCAUGUCGUCUUUUGUGAUAGUGGAGAAGGUGUGUCAG
- apparent Kd [1]: 0.0277 µM
- apparent Kd [2]: 0.0316 µM

Sequence: CGCAUUCCGUAGAAGGGUGACAUGAGGAUCACCCAUGUGCGAGCCGAGGGAGUCAGCGGCUCGCCACAGGAUAUACGGAGCACG
- apparent Kd [3]: 0.0873 µM
- apparent Kd [4]: 0.0848 µM

Sequence: AAGAAGUCAGGAUAUCCAUGGCGGCACUUGCGUGGUGGCGUGGAGAAGGGACAUGAGGAUCACCCAUGUAAAGU
- apparent Kd [1]: 0.049 µM
- apparent Kd [2]: 0.0446 µM

Sequence: UGGGCCCGAACAGGAUAUGUAACCAGUCCCUCACAUGAGGAUCACCCAUGUCCAAGGGCUCGAAGGCAGAAGGGUUAAGGCUGU
- apparent Kd [3]: 0.74 µM
- apparent Kd [4]: 0.138 µM

Sequence: CUAUCGUUGCAGAAGGUUAAAUAAUUUCUCAUCUUGUUUACAUGAGGAUCACCCAUGUAUUUGUUGAAGGAUAUGCAAGUGUUG
- apparent Kd [1]: 0.0125 µM
- apparent Kd [2]: 0.011 µM

Sequence: CGAGUUUUUGAGAAGGCAUAUUAUAUUAUACCACAUGUUUACAUGAGGAUCACCCAUGUUUCCUAUGAGGAUAUCAGAAUGUCG
- apparent Kd [1]: 0.00934 µM
- apparent Kd [2]: 0.00733 µM

Sequence: AACAAGCAAGGAUAUACAUGAGGAUCACCCAUGUCGUCUAAACGUACAUGCUACUCUUGUAGAAGGUGCAAAAU
- apparent Kd [1]: 0.129 µM
- apparent Kd [2]: 0.537 µM

Sequence: AAAACAUGAGGAUCACCCAUGUAAAGAUCGGUUAAUAGAGGUGAGGAUAUACGAACUUUUGGGUAGUAGAAGGCACUGGGUACA
- apparent Kd [3]: 0.0581 µM
- apparent Kd [4]: 0.044 µM

Sequence: CCGGAAACGGGUAGCCUGACAUGAGGAUCACCCAUGUGAUCCUAGGAUAUGGAUCCUAAUUGGAUCCAGAAGGAGGUUGGCUAC
- apparent Kd [3]: 1.28 µM
- apparent Kd [4]: 0.368 µM

Sequence: UUUCCACAUGAGGAUCACCCAUGUCAGGAUAUUAGAUCUAUUUAUACAUAUAAUUAUUUAAGAAGGGACACUAA
- apparent Kd [1]: 0.0181 µM
- apparent Kd [2]: 0.0169 µM

Sequence: AGGAGUAAAGGGAAUAACAUGAGGAUCACCCAUGUAUGGGAGAGAAGGCAGAUCGGAGGACGAUCUGAGGAUAUUUAAACUCUA
- apparent Kd [3]: 0.0726 µM
- apparent Kd [4]: 0.0168 µM

Sequence: CCAGAUUUCACAGGAUAUAUUGAUGACAUGAGGAUCACCCAUGUACCGGCAGUAGAAGGGUGAACGCACGUGACCACGUGCGUG
- apparent Kd [3]: 0.0541 µM
- apparent Kd [4]: 0.0149 µM

Sequence: GGUCGCAAGUAAGGAUAUGCAUAUGAAACAUAUGCAGAAGGUACAUGAGGAUCACCCAUGUUAAUGCAAAGCGAAUAAGCGACC
- apparent Kd [1]: 0.0155 µM
- apparent Kd [2]: 0.0196 µM

From the EternaBench riboswitch data
